The species named for assay [1] is Rattus norvegicus. As to the kind of experiment: Effect on in vitro myocardial electrical activity (arrhythmia score) at 5 uM. Type of assay: functional, Myocardium.
Assay [2] is filed under the species Rattus norvegicus. As to the kind of experiment: Inhibition of in vitro peroxidation (LP) of rat Hepatic microsomal membrane lipid. Type of assay: functional. The method in brief:
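Rat liver microsomal membranes were subjected to lipid peroxidation induced by ferrous ions and ascorbate. Values are mean ± SEM, n = 3.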

For assay [3], the species on record is Rattus norvegicus. The experiment in a line: Evaluated for the interaction with 0.2 mM of the stable free radical DPPH. The assay is classed as functional. The method in brief:
(§1)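 Compounds were reacted with the stable free radical DPPH at 0.2 mM. The IC50 (mM) is the concentration that reacts with half of the radical.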
On the technique in general: Loss of DPPH colour is used to gauge radical scavenging.

Assay [4] is filed under the species Rattus norvegicus. The experiment in a line: Effect on in vitro accumulation of MDA content in heart, at conc of 5 uM. Type of assay: functional.
The species named for assay [5] is Rattus norvegicus. As to the kind of experiment: Effect of compound on in vitro accumulation of MDA content in heart at concentration of 5 uM. The assay is classed as functional.
The species entered for assay [6] is Rattus norvegicus. The experiment in a line: The compound was evaluated for the interaction with 0.2 mM of the stable free radical DPPH. The assay is classed as functional. A digest of the protocol:
as §1

Molecules are shown by their SMILES.

For orientation: IC50 means the concentration needed to halve the response being measured. Higher therefore signals weaker potency in that assay. Molecule `O=C(O)CCCCC1CCSS1` (stereo not drawn) [LIPOIC ACID, ALPHA] registered an Arrhythmia score in assay [1] of 6.3. Further, the IC50 in assay [2] is over 1000 µM; in assay [3] it was over 400 µM. Further, the MDA content in assay [4] is 1.03 µM (g of tissue)-1.
As to `Cc1c(C)c2c(c(C)c1O)CCC(C)(C(=O)O)O2` (stereo not given) [TROLOX], the MDA content in assay [5] is 1.07 uM (g of tissue)-1. Besides, the IC50 was 45 µM in assay [6] and 24.8 µM in assay [2]. In assay [1], this molecule returned an Arrhythmia score of 3.15.
As to `Cc1c(C)c2c(c(C)c1O)CCC(C)(C(=O)Nc1ccc3c(c1)Cc1cc(NC(=O)CCCCC4CCSS4)ccc1-3)O2` (stereo not given), the figures for the IC50 in assay [2] and in assay [3] were 2.58 µM and 20 µM, respectively.

Values taken from ChEMBL document CHEMBL1134786, “Novel potent inhibitors of lipid peroxidation with protective effects against reperfusion arrhythmias” (J Med Chem, 2001).
